Test system: MCF-7 cells
Assay: Inhibition of [125I]I-AM uptake into MCF-7 cells by blocking agents
Format: cell-based
Details: blocking agent at 1 mm
Summary of the method: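 Blocking uptake study in MCF-7 cells, cultured and given radiotracer as in the standard uptake assay (serum-free MEM + 0.2% BSA, 37 °C, gamma counting of lysate versus medium). Cells were treated separately with unlabelled parent compound, tamoxifen or 17β-estradiol, each at one stated concentration. Groups were compared by one-way ANOVA with Tukey's multiple comparison test.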

## C[C@]12CC[C@@H]3c4ccc(O)cc4CC[C@H]3[C@@H]1CC[C@@H]2O [estradiol, 17 β -estradiol]
  effect on uptake of [125I]I-AM into MCF-7 cells: not inhibited

## CC/C(=C(\c1ccccc1)c1ccc(OCCN(C)C)cc1)c1ccccc1 [tamoxifen]
  effect on uptake of [125I]I-AM into MCF-7 cells: significantly inhibited

— PMC11471106 (Drug Design, Development and Therapy, 2024)
